Where a name gives a salt, the structure may show the parent alone.

The subject of data set [1] is Mycobacterium tuberculosis. Nature of the data set: Antitubercular activity against Mycobacterium tuberculosis H37Rv. In kind it is functional.
The test system of data set [2] is Corynebacterium glutamicum. The experiment in a line: Antitubercular activity against Corynebacterium glutamicum ATCC 13032. It counts as functional. The essentials:
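Grown in 7H9 medium; susceptibility determined by resazurin reduction. MIC99 is the lowest drug concentration preventing growth of 99% of cells.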

Data set [3] relates to Mycolicibacterium smegmatis. The experiment in a line: Antitubercular activity against Mycobacterium smegmatis mc2 155. The note with it: str. MC2 155. It counts as functional.
A further data set has as its system Plasmodium berghei. Nature of the data set: Antiparasitic activity against Plasmodium berghei infected in mice (Mus musculus) assessed as reduction of parasitaemia at 50 mg/kg, intraperitoneally administered 4, 24, 48, 72 hrs post infection measured 24 hrs of last treatment on day 4 relative to control. The settings on record: route intraperitoneal. Details: scale not given: the % may be the effect or the level left. In kind it is functional. In outline: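 Compounds formulated in DMSO/water and given i.p. at 50 mg/kg, 4 doses, to P. berghei-infected mice. Parasitaemia measured by FACS on day 4 post infection, 24 h after the last dose. Activity is the difference in mean % parasitaemia between control (n = 5 mice) and treated groups, as % of control. Mean survival time was also recorded.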

Data set [4] in a line: Selectivity ratio of IC50 for rat L6 cells to IC50 for Plasmodium falciparum K1. The note with it: L6 cells (cytotoxicity) versus Plasmodium falciparum K1, read-out: Ratio IC50. It counts as ADME, cell-based.
A further data set has as its system Plasmodium falciparum. The experiment in a line: Antiparasitic activity against Plasmodium falciparum K1. In kind it is functional, organism-based. In outline:
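Tested against erythrocytic stages of the K1 strain.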

The subject of the next data set is Leishmania donovani. The experiment in a line: Antiparasitic activity against Leishmania donovani MHOM-ET-67/L82 axenic amastigotes. In kind it is functional, organism-based.
In another data set the test system is L6. Nature of the data set: Cytotoxicity against rat L6 cells. In kind it is cell-based.
Data set [5] concerns Trypanosoma brucei rhodesiense. The experiment in a line: Antiparasitic activity against Trypanosoma brucei rhodesiense STIB 900. It counts as functional, organism-based. In outline: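 Tested against bloodstream forms of STIB 900.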
Another data set concerns Trypanosoma cruzi. The experiment in a line: Antiparasitic activity against Trypanosoma cruzi Tulahuen C2C4. It counts as functional, organism-based. The essentials: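 Tested against Tulahuen C2C4 amastigotes grown in L6 rat skeletal myoblasts.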

As for `Clc1ccc2[nH]c3c[n+](CCCCCCCCCCCC[n+]4ccc5c(c4)[nH]c4ccc(Cl)cc45)ccc3c2c1`, the MIC99 came out at 7 µM in data set [1], 14 µM in data set [2] and 17 µM in data set [3].

Consider `Clc1ccc2[nH]c3c[n+](Cc4ccc(C[n+]5ccc6c(c5)[nH]c5ccc(Cl)cc56)cc4)ccc3c2c1`, for which the MIC99 in data set [1] is > 17 µM; in [2] it was > 17 µM; in [3], > 170 µM.

With `Clc1ccc2[nH]c3c[n+](C/C=C\C[n+]4ccc5c(c4)[nH]c4ccc(Cl)cc45)ccc3c2c1.[Cl-].[Cl-]`, the MIC99 in data set [1] was 9 µM; in [2], 5 µM; in [3] it was > 188 µM. For the same compound, in the data set on Plasmodium berghei, the Activity was determined as 11.53%.

`Clc1ccc2[nH]c3c[n+](CCCCCCCC[n+]4ccc5c(c4)[nH]c4ccc(Cl)cc45)ccc3c2c1`: the MIC99 in [1] came out at 7 µM; in data set [2], 7 µM; in data set [3], 147 µM.

For the compound `Clc1ccc2[nH]c3c[n+](CCCCCCCCCC[n+]4ccc5c(c4)[nH]c4ccc(Cl)cc45)ccc3c2c1`, the MIC99 is 4 µM in [1], 14 µM in [2] and > 142 µM in data set [3].

`Clc1ccc2[nH]c3c[n+](Cc4cccc(C[n+]5ccc6c(c5)[nH]c5ccc(Cl)cc56)c4)ccc3c2c1`: the MIC99 worked out at 20 µM in data set [1], 20 µM in [2] and 50 µM in [3].

Take `C[n+]1ccc2c(c1)[nH]c1ccc(Br)cc12.[I-]`: in [4], the selectivity ratio was 4780. In addition, the IC50 is 0.018 µM with Plasmodium falciparum; > 230 µM in the data set with Leishmania donovani; 86.1 µM in the data set on L6; 47.2 µM in data set [5]; 132 µM in the data set with Trypanosoma cruzi. In addition, the Activity with Plasmodium berghei turned out to be 0%.

Regarding `CCCC[n+]1ccc2c(c1)[nH]c1ccc(Br)cc12`, the selectivity ratio in data set [4] stood at 60. Besides, the IC50 stood at 1.15 µM in the data set on Plasmodium falciparum; 35.1 µM in the data set with Leishmania donovani; 68.7 µM in the data set with L6; 11.7 µM in data set [5]; 35.3 µM in the data set with Trypanosoma cruzi.

Take `CC[n+]1ccc2c(c1)[nH]c1ccc(Cl)cc12.[I-]`: in [4], the selectivity ratio stood at 250. Further, the IC50 in the data set on Plasmodium falciparum came to 0.452 µM; with Leishmania donovani it was 251 µM; in the data set on L6 it was 113 µM; in data set [5] it was 36.8 µM; with Trypanosoma cruzi, 100 µM. Moreover, the Activity with Plasmodium berghei worked out at 15.36%.

Turning to `C=CC[n+]1ccc2c(c1)[nH]c1ccc(Cl)cc12`, the selectivity ratio in [4] stood at 152. Moreover, the IC50 was 0.831 µM with Plasmodium falciparum; 196 µM with Leishmania donovani; 126 µM with L6; 33.5 µM in data set [5]; 57.8 µM with Trypanosoma cruzi.

With `Brc1ccc2[nH]c3c[n+](Cc4ccc5ccccc5c4)ccc3c2c1`, in data set [4], the selectivity ratio stood at 11. In addition, the IC50 with Plasmodium falciparum amounted to 0.481 µM; with Leishmania donovani it was 17.7 µM; in the data set on L6, 5.1 µM; in data set [5], 4.1 µM; in the data set on Trypanosoma cruzi, 7.5 µM.

`CC[n+]1ccc2c(c1)[nH]c1c(Br)cccc12`: in data set [4], the selectivity ratio was 23. Also, the IC50 with Plasmodium falciparum was 6.62 µM; in the data set on Leishmania donovani, > 223 µM; in the data set with L6 it was 153 µM; in data set [5], 25 µM; in the data set on Trypanosoma cruzi, 170 µM.

As for `C=CC[n+]1ccc2c(c1)[nH]c1c(Br)cccc12`, the selectivity ratio in [4] was 17. In addition, the 50% inhibitory concentration (IC50) amounted to 6.74 µM in the data set on Plasmodium falciparum; 123 µM in the data set on Leishmania donovani; 112 µM in the data set on L6; 26.2 µM in [5]; 154 µM with Trypanosoma cruzi.

Turning to `Fc1ccc(C[n+]2ccc3c(c2)[nH]c2c(Br)cccc23)cc1`, the selectivity ratio in data set [4] stood at 5. The IC50 with Plasmodium falciparum was determined as 3.28 µM; in the data set with Leishmania donovani, 53.4 µM; with L6, 17.5 µM; in data set [5] it was 3.8 µM; with Trypanosoma cruzi, 28.7 µM.

For `Clc1ccc2[nH]c3c[n+](CCCc4ccccc4)ccc3c2c1`, the selectivity ratio in [4] came out at 44. Besides, the IC50 was found to be 1.61 µM with Plasmodium falciparum; 18.6 µM in the data set on Leishmania donovani; 71.3 µM in the data set with L6; 6.2 µM in [5]; 20.9 µM in the data set on Trypanosoma cruzi.

As to `CCCC[n+]1ccc2c(c1)[nH]c1ccc(Cl)cc12`, in [4], the selectivity ratio came out at 46. For the same compound, the half-inhibitory concentration (IC50) with Plasmodium falciparum was 1.62 µM; with Leishmania donovani, 112 µM; in the data set on L6, 74 µM; in data set [5], 11.6 µM; in the data set with Trypanosoma cruzi, 104 µM.

Regarding `Clc1ccc2[nH]c3c[n+](Cc4ccccc4)ccc3c2c1`, the selectivity ratio in data set [4] worked out at 9. Also, the IC50 with Plasmodium falciparum is 3 µM; in the data set with Leishmania donovani it was 113 µM; in the data set on L6, 27 µM; in data set [5], 6.2 µM; in the data set on Trypanosoma cruzi, 24.6 µM.

For `Fc1ccc(C[n+]2ccc3c(c2)[nH]c2ccc(Cl)cc23)cc1`, the selectivity ratio in data set [4] was 24. In addition, the IC50 was determined as 4.67 µM in the data set on Plasmodium falciparum; 110 µM in the data set on Leishmania donovani; 111 µM in the data set with L6; 18.1 µM in [5]; 87.7 µM with Trypanosoma cruzi.

As for `CC[n+]1ccc2c(c1)[nH]c1ccc(Br)cc12.[I-]`, the selectivity ratio in data set [4] was determined as 2440. For the same compound, the IC50 is 0.032 µM with Plasmodium falciparum; > 223 µM with Leishmania donovani; 78.8 µM in the data set on L6; 26.4 µM in data set [5]; 90.5 µM in the data set on Trypanosoma cruzi. In addition, in the data set with Plasmodium berghei, the Activity came out at 13.25%.

In the case of `COC(=O)CCC[n+]1ccc2c(c1)[nH]c1ccc(Br)cc12`, the selectivity ratio in data set [4] amounted to 70. For the same compound, the IC50 in the data set with Plasmodium falciparum was 2.33 µM; with Leishmania donovani it was > 203 µM; in the data set on L6, 162 µM; in data set [5], 111 µM; in the data set with Trypanosoma cruzi it was 64.6 µM.

Regarding `Fc1ccc(C[n+]2ccc3c(c2)[nH]c2ccc(Br)cc23)cc1`, the selectivity ratio in data set [4] amounted to 13. Besides, the IC50 with Plasmodium falciparum is 1.76 µM; in the data set on Leishmania donovani, 16.4 µM; in the data set on L6, 22.6 µM; in [5], 4.7 µM; in the data set on Trypanosoma cruzi, 13.3 µM.

In the case of `Fc1cccc(C[n+]2ccc3c(c2)[nH]c2ccc(Br)cc23)c1`, the selectivity ratio in data set [4] is 19. Further, the IC50 in the data set with Plasmodium falciparum was found to be 2.15 µM; with Leishmania donovani, 11 µM; in the data set with L6, 41.5 µM; in [5], 5.6 µM; in the data set with Trypanosoma cruzi it was 25.9 µM.

With `O=[N+]([O-])c1ccc(C[n+]2ccc3c(c2)[nH]c2ccc(Cl)cc23)cc1`, in data set [4], the selectivity ratio was determined as 19. The IC50 with Plasmodium falciparum worked out at 2.21 µM; with Leishmania donovani it was 146 µM; with L6, 42.2 µM; in [5], 21.3 µM; in the data set on Trypanosoma cruzi, 32.8 µM.

As to `O=[N+]([O-])c1ccc(C[n+]2ccc3c(c2)[nH]c2ccc(Br)cc23)cc1`, the selectivity ratio in data set [4] was 14. The IC50 in the data set on Plasmodium falciparum is 1.33 µM; in the data set on Leishmania donovani, 38.2 µM; in the data set with L6 it was 18.1 µM; in [5], 10.8 µM; with Trypanosoma cruzi it was 14.1 µM.

For `Brc1cccc2c1[nH]c1c[n+](Cc3ccc4ccccc4c3)ccc12`, in data set [4], the selectivity ratio stood at 7. In addition, the IC50 came out at 0.502 µM with Plasmodium falciparum; 46.4 µM with Leishmania donovani; 3.7 µM in the data set on L6; 4.4 µM in data set [5]; 7.9 µM with Trypanosoma cruzi.

`Brc1ccc2[nH]c3c[n+](CCCc4ccccc4)ccc3c2c1`: the selectivity ratio in [4] was determined as 60. The IC50 with Plasmodium falciparum came to 0.459 µM; in the data set on Leishmania donovani, 20.4 µM; with L6, 27.5 µM; in [5], 4.5 µM; in the data set with Trypanosoma cruzi, 12.6 µM.

As for `C=CC[n+]1ccc2c(c1)[nH]c1ccc(Br)cc12.[Br-]`, the selectivity ratio in data set [4] was found to be 266. In addition, the half-maximal inhibitory concentration (IC50) in the data set on Plasmodium falciparum came out at 0.492 µM; in the data set with Leishmania donovani it was 20.1 µM; in the data set on L6, 131 µM; in data set [5] it was 17.4 µM; in the data set with Trypanosoma cruzi it was 86.6 µM. Moreover, the Activity in the data set with Plasmodium berghei came to 3.57%.

As for `COC(=O)CCC[n+]1ccc2c(c1)[nH]c1ccc(Cl)cc12`, the selectivity ratio in data set [4] is 66. Besides, the IC50 is 3.14 µM in the data set with Plasmodium falciparum; 117 µM in the data set on Leishmania donovani; 207 µM with L6; 106 µM in data set [5]; 115 µM with Trypanosoma cruzi.

In the case of `Brc1ccc2[nH]c3c[n+](Cc4ccccc4)ccc3c2c1`, the selectivity ratio in [4] is 26. The IC50 with Plasmodium falciparum turned out to be 2.37 µM; in the data set with Leishmania donovani, 21.2 µM; with L6, 61.6 µM; in [5], 5.2 µM; in the data set with Trypanosoma cruzi, 16.3 µM.

For `Brc1cccc2c1[nH]c1c[n+](Cc3ccccc3)ccc12`, in [4], the selectivity ratio is 11. Further, the IC50 is 2.58 µM in the data set with Plasmodium falciparum; 66.5 µM in the data set on Leishmania donovani; 28.7 µM in the data set on L6; 7 µM in [5]; 42.9 µM in the data set with Trypanosoma cruzi.

Regarding `C[n+]1c2ccccc2cc2[n-]c3ccccc3c21` [CRYPTOLEPINE HYDROCHLORIDE], in [4], the selectivity ratio was determined as 9.

`O=C1c2ccccc2-[n+]2ccc3c([nH]c4ccccc43)c21` [FASCAPLYSIN CHLORIDE]: in data set [4], the selectivity ratio came to 50. The IC50 in the data set with Plasmodium falciparum came out at 0.184 µM.

As to `C[n+]1cc2[nH]c3ccccc3c2c2ccccc21` [ISONEOCRYPTOLEPINE], the selectivity ratio in [4] came to 18.

Take `C[n+]1ccc2c(c1)[nH]c1ccccc12` [NORMELINONINE F]: the selectivity ratio in data set [4] was > 853.

As a reminder, the MIC99 is an inhibitory concentration at the 99% level, which refers to growth in some studies and to a panel of isolates in others. One may read the IC50 as the concentration needed to halve the response being measured.

Source of the values: ChEMBL document CHEMBL1157552, “Antimalarial and antitubercular nostocarboline and eudistomin derivatives: synthesis, in vitro and in vivo biological evaluation” (Bioorg Med Chem, 2010).
